MEKK2 WT-MEK5: raises or lowers MEK5 binding to wildtype human MEKK2 PB1 domain; binding response (% of control), % at 10 µM; hit rate 1.1% among 290,000; Q9Y2U5; AID 1531; bead flow cytometry, Alexa488-MEK5 binding to MEKK2 WT; actives lie on both sides; in the data active = binding response below about 67% or above about 130%
ABCB1 inh: inhibitors of human ABCB1 transporter, ABCG2 counter-screen | P08183 | CCRF-Adr cells, JC-1 efflux, flow cytometry | inhibition, % at 6.6 µM | hit rate 0.067% among 190,000; in the data active = inhibition above about 40%;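 note: 0% = vehicle and 100% = reference inhibitor; higher value means more JC-1 retained so stronger ABCB1 efflux block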
MEKK2mut PB1 HTS: signal of MEK5 binding to mutant human MEKK2 PB1 domain. bead flow cytometry, Alexa488-MEK5 binding to MEKK2 mutant. percent response, % at 10 µM. hit rate 0.35% among 290,000; in the data active = percent response above about 24%, passing the limit was not always enough
ABCG2 block: human ABCG2 inhibition, ABCB1 as counter-screen; IgMXP3 cells, JC-1 efflux, flow cytometry; AID 1325; Q9UNQ0; hit rate 0.1% among 190,000; inhibition, % at 6.6 µM;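 active = inhibition above 80%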;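 note: 0% = DMSO and 100% = nicardipine control wells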
Target sequence (Q9UNQ0 whole entry, looked up): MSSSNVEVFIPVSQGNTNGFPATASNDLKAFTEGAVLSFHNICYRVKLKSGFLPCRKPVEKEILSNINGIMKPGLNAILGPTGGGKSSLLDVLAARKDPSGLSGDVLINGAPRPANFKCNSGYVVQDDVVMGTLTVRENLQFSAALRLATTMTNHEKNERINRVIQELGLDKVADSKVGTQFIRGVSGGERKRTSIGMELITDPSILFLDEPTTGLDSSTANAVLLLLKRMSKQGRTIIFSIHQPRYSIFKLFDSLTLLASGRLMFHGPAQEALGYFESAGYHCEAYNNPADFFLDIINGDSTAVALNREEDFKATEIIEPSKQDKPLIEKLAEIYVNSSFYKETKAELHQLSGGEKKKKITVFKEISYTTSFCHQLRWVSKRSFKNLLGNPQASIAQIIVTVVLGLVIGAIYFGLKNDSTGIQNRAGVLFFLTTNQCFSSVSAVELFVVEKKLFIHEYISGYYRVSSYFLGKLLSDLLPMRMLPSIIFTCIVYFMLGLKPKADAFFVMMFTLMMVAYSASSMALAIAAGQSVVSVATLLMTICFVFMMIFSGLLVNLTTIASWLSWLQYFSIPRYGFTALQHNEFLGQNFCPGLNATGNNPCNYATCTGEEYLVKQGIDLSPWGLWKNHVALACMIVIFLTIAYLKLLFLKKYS
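test system = two drug-resistant human cell lines, ABCG2 and ABCB1 | amount = 3 million cells/mL final, two lines in 1:1 ratio | reagent = JC-1 transporter substrate | doses = one concentration, 6.6 µM final | incubation = 10 min at 25 °C | signal = flow cytometric JC-1 green MFI at 530 nm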
MEKK3 PB1 HTS: modulators (inhibitors or enhancers) of MEK5 binding to human MEKK3 PB1 domain | Q99759 | bead-based flow cytometry, Alexa488-MEK5 binding to MEKK3; actives lie on both sides; 0 = blocked by unlabeled MEK5, 100 = vehicle | binding response (% of control), % at 10 µM | hit rate 1.4% among 290,000;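 active = binding response more than 3 SD above or below the average of its plate-row segment, actives on both sides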;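 note: Alexa488 bead fluorescence after subtracting the streptavidin-only scavenger bead signal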
MEKK2wt confirm: raises or lowers MEK5 binding to wildtype human MEKK2, retest; bead flow cytometry, Alexa488-MEK5 binding to MEKK2 WT; actives lie on both sides; shares compounds with MEKK3 PB1 HTS; AID 1892; hit rate 2.4% among 5,900; binding response (% of control), % at 10 µM; in the data active = binding response below about 16% or above about 210%; inactive = in between
MEKK2mut confirm: signal of MEK5 binding to mutant human MEKK2, retest | shares compounds with MEKK3 PB1 HTS | bead flow cytometry, Alexa488-MEK5 binding to MEKK2 mutant | percent response, % at 10 µM | hit rate 2% among 5,900 | AID 1893; in the data active = percent response mostly above about 71%, no sharp cut-off; inactive = mostly below about 38%;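 note: higher means compound restores mutant binding toward wildtype level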
MEKK3 confirm: MEKK3-MEK5 PB1 inhibition, single concentration confirmation; hit rate 1.8% among 5,900; binding response (% of control), % at 10 µM; bead flow cytometry, Alexa488-MEK5 binding to MEKK3; active compounds read low; shares compounds with MEKK3 PB1 HTS;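 active = binding response below 72% of control, or above a set upper limit, though filed actives all read lower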;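 note: 100% = DMSO only wells and 0% = binding blocked by excess unlabeled MEK5; lower values mean stronger disruption of MEK5 binding to MEKK3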
Active calls of the source: *; [ ] = dose if it differs, or a comment. Shown are actives, neighbours in structure and some others; about 2.3% of the full set was active somewhere.

Cc1cccc(N2CCN(C(=O)CN3C(=O)NC(C)(C)C3=O)CC2)c1C was read as MEKK2 WT-MEK5 97, MEKK2mut PB1 HTS -19 and MEKK3 PB1 HTS 89.
CCOC(=O)CC1C(=O)NCCN1c1nc2ccc(C)cn2c(=O)c1/C=C1\SC(=S)N(CC(C)C)C1=O (configuration not stated) was read as MEKK2 WT-MEK5 55*[inhibitor], MEKK2mut PB1 HTS -7, MEKK3 PB1 HTS 94, MEKK2wt confirm 93, MEKK2mut confirm -11 and MEKK3 confirm 101.
`Cc1c(C#N)c(N=CN(C)C)c(C(=O)c2ccc(Br)cc2)n1-c1ccccc1` gave MEKK2 WT-MEK5 69*[inhibitor], ABCB1 inh 1, MEKK2mut PB1 HTS 2, ABCG2 block 17, MEKK3 PB1 HTS 103, MEKK2wt confirm 96, MEKK2mut confirm -1 and MEKK3 confirm 102.
For Cc1oc(-c2ccccc2Cl)nc1CSc1nc2c(c(=O)[nH]1)CCC2 the results were MEKK2 WT-MEK5 81, ABCB1 inh 1, MEKK2mut PB1 HTS -8, ABCG2 block 0, MEKK3 PB1 HTS 75*[inhibitor], MEKK2wt confirm 97, MEKK2mut confirm -3 and MEKK3 confirm 100.
`C#CCOCCOCCOCCNc1nc(N2CCN(C(=O)[C@H]([C@@H](C)CC)n3cc([C@@H](N)CO)nn3)CC2)nc(N2CCN(C(=O)[C@H]([C@@H](C)CC)n3cc([C@@H](N)CO)nn3)CC2)n1` gave MEKK2 WT-MEK5 75, MEKK2mut PB1 HTS 1 and MEKK3 PB1 HTS 85.
For CCC(CC)c1nnc(NC(=O)C2CC(=O)N(C3CCCC3)C2)s1 (configuration not stated) the results were MEKK2 WT-MEK5 95, MEKK2mut PB1 HTS -1 and MEKK3 PB1 HTS 97.
`N=c1n(CCN2CCCCC2)c2ccccc2n1CC(=O)c1ccc(Cl)c(Cl)c1` gave MEKK2 WT-MEK5 173*, MEKK2mut PB1 HTS 28, MEKK3 PB1 HTS 102, MEKK2wt confirm 166, MEKK2mut confirm 30 and MEKK3 confirm 106.
Screening C/C(=N\NC(=O)CCC(=O)NCc1ccccc1)c1ccco1 returned MEKK2 WT-MEK5 103, MEKK2mut PB1 HTS -1 and MEKK3 PB1 HTS 98.
Screening CCC(C)NS(=O)(=O)c1ccc(S(=O)(=O)N(CCc2ccc(OC)c(OC)c2)Cc2cccs2)cc1 (configuration not stated) returned MEKK2 WT-MEK5 107, ABCB1 inh 14, MEKK2mut PB1 HTS -1, ABCG2 block 17, MEKK3 PB1 HTS 147*, MEKK2wt confirm 99, MEKK2mut confirm -2 and MEKK3 confirm 102.
Screening Oc1ccccc1-c1nc(NCc2ccco2)c2ccccc2n1 returned MEKK2 WT-MEK5 101, ABCB1 inh 0, MEKK2mut PB1 HTS -4, ABCG2 block 0 and MEKK3 PB1 HTS 100.
Screening COc1cc(OC)cc(C(=O)N/N=C\c2ccoc2)c1 returned MEKK2 WT-MEK5 110, MEKK2mut PB1 HTS 9 and MEKK3 PB1 HTS 106.
`Cc1nn(Cc2ccc(Cl)cc2)c(C)c1NC(=O)CSc1n[nH]c(C)c1[N+](=O)[O-]` gave MEKK2 WT-MEK5 112, ABCB1 inh 1, MEKK2mut PB1 HTS 0, ABCG2 block 23, MEKK3 PB1 HTS 142*, MEKK2wt confirm 108, MEKK2mut confirm 1 and MEKK3 confirm 104.
Screening C/C(CC(=O)Nc1cccc(Cl)c1Cl)=N\NC(=O)c1ccccc1C returned MEKK2 WT-MEK5 4.0*[inhibitor], ABCB1 inh -1, MEKK2mut PB1 HTS -18, ABCG2 block 2, MEKK3 PB1 HTS 3.0*[inhibitor], MEKK2wt confirm 97, MEKK2mut confirm 4 and MEKK3 confirm 102.
COc1ccc(Cl)cc1C(=O)N1CCN(Cc2ccc3c(c2)OCO3)CC1 was read as MEKK2 WT-MEK5 107, MEKK2mut PB1 HTS 2 and MEKK3 PB1 HTS 104.
